Reference: ChEMBL document CHEMBL4265954, “Discovery of potent liver-selective stearoyl-CoA desaturase-1 (SCD1) inhibitors, thiazole-4-acetic acid derivatives, for the treatment of diabetes, hepatic steatosis, and obesity” (Eur J Med Chem, 2018)

Assays:
[1] = Oral bioavailability in Sprague-Dawley rat at 10 mg/kg; assay type: ADME, organism-based; settings: in vivo
In short: (§1)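 Two male Sprague-Dawley rats per route, 10 mg/kg po and 1 mg/kg iv. Cmax, tmax, terminal-phase half-life and AUC0-inf were taken from plasma concentration–time curves. Bioavailability was derived from the po and iv data.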

Cytochrome P450 3A4 = Cytochrome P450 3A4 (Homo sapiens, UniProt P08684); assay: Inhibition of CYP3A4 (unknown origin); assay type: ADME
Chain of Cytochrome P450 3A4 (P08684 whole entry): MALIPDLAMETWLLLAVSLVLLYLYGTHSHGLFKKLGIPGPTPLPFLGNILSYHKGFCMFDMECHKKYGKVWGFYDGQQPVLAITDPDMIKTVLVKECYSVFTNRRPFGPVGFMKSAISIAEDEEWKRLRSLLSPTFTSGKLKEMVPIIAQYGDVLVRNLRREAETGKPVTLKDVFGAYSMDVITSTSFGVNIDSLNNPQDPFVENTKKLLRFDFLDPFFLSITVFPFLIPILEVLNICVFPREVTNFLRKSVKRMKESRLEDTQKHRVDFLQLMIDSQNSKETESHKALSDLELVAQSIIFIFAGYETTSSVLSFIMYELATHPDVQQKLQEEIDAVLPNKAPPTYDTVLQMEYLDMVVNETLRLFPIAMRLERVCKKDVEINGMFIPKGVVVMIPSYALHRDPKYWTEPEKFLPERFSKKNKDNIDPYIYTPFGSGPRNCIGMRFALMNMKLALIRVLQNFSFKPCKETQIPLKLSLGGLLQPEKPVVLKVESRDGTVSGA

[2] = Total clearance in Sprague-Dawley rat at 1 mg/kg, iv; assay type: ADME, organism-based; settings: in vivo
In short: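 Single intravenous dose of 1 mg/kg, with a parallel oral arm at 10 mg/kg, given to two male animals per species: C57BL/6J mice and Sprague Dawley rats. Total body clearance was derived from the plasma concentration–time profile of the compound.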

hERG (KCNH2) = hERG (KCNH2) (Homo sapiens, UniProt Q12809); assay: Inhibition of human ERG at 10 uM relative to control
Chain of hERG (KCNH2) (Q12809 whole entry): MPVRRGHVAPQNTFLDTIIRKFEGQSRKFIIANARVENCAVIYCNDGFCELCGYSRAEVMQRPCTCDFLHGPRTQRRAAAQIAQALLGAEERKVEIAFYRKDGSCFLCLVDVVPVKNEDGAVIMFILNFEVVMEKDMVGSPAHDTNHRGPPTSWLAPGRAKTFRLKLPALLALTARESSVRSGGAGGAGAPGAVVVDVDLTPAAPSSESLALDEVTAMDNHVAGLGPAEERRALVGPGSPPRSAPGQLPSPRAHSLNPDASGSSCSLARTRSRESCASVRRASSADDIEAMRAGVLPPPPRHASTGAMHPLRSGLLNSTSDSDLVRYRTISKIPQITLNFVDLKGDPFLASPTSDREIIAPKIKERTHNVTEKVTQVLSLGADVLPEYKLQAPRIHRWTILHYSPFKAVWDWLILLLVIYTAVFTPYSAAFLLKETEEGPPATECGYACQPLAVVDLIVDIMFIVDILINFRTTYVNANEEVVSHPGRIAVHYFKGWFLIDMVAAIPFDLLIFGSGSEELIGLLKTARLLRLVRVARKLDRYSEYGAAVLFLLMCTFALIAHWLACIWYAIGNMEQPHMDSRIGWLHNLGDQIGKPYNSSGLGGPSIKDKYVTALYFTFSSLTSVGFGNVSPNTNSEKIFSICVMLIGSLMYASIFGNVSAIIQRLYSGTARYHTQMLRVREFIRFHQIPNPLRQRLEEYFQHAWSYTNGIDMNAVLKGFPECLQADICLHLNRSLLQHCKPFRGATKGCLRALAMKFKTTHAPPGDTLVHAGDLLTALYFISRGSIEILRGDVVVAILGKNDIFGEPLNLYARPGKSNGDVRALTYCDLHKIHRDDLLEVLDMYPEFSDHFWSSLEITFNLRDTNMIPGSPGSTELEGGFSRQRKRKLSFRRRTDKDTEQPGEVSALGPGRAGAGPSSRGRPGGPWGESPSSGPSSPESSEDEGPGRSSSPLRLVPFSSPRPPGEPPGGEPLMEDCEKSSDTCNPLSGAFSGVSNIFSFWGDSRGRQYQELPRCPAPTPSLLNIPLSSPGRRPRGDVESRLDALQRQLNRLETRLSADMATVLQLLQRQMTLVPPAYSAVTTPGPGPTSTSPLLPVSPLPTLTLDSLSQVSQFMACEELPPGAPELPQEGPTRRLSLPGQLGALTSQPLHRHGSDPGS

Rattus norvegicus = assay: Toxicity in Sprague-Dawley rat assessed as loss of fur at 1000 mg/kg, po once daily for 2 weeks measured from day 9 of administeration; assay type: organism-based; settings: in vivo, 336 h
In short: (§2)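 Male Sprague Dawley rats, 6 weeks old (5 per group), were dosed orally once daily for 2 weeks at 100 or 1000 mg/kg as a suspension in 0.5% methylcellulose; controls received vehicle. Readouts: clinical observations, body weight, food consumption, ophthalmoscopy in week 2, and terminal necropsy, hematology, clinical chemistry, organ weights and histopathology. Plasma levels were measured 24 h post-dose on days 1, 5 and 10.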

Mus musculus [3] = assay: Ex vivo inhibition of SCD1 in C57BL/6J mouse eyelid assessed as residual activity at 100 mg/kg, po treated for 24 hrs followed by incubation with [14C]stearoyl-CoA substrate for 30 mins by TLC assay relative to control; assay type: organism-based
In short: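 Male 6-week-old C57BL/6J mice dosed orally as a suspension in 0.5% methylcellulose. Liver or eyelid was taken 6 or 24 h later and homogenized in 100 mM Tris-HCl pH 7.4 with 0.25 M sucrose. S9 was obtained at 10,000 × g, 4 °C. S9 was incubated with [14C]stearoyl-CoA, NADH, MgCl2 and cytochrome b5 at room temperature, 10 min for liver and 30 min for eyelid. Lipids were saponified and run on AgNO3 TLC to quantify stearate and oleate. Result is % of vehicle control.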

Acyl-CoA desaturase 1 = target: T1, Acyl-CoA desaturase 1 (Mus musculus, UniProt P13516); assay: Inhibition of mouse liver microsome SCD assessed as reduction in [3H]H2O production using stearoyl [9,10-3H]CoA as substrate in presence of NADH incubated for 30 mins by scintillation counting method; assay type: microsomes
T1 sequence (P13516 whole entry): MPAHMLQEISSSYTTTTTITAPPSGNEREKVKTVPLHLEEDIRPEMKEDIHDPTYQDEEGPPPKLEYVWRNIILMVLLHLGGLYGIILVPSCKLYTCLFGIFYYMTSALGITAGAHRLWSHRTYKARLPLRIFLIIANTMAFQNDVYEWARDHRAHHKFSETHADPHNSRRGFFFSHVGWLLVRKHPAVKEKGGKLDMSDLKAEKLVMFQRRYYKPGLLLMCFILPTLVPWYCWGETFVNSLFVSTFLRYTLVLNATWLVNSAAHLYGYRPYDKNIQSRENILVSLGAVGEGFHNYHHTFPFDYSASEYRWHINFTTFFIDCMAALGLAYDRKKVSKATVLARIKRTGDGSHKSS
In short: (§3)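 Desaturation of [9,10-3H]stearoyl-CoA measured as released [3H]H2O. Water was separated from charcoal-adsorbed substrate by filtration and counted by scintillation. Remaining activity = (compound − background)/(control − background). DMSO wells served as control and pre-stopped wells as background. IC50 was interpolated from the two points bracketing 50%.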

[4] = Toxicity in Sprague-Dawley rat administered orally once daily for 2 weeks; assay type: organism-based; settings: in vivo, po; in short: as §2
[5] = Drug uptake in high sucrose diet Sprague-Dawley rat eyelid at 10 mg/kg, po treated after 6 hrs; assay type: ADME, organism-based; settings: read-out: Drug uptake
In short: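 Sprague-Dawley rats on a high sucrose diet, given a single oral 10 mg/kg dose. Plasma, liver and eyelid drug concentrations were measured 6 h later, n=3. Liver/eyelid ratio was taken from the tissue concentrations.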

Cytochrome P450 2C19 = Cytochrome P450 2C19 (Homo sapiens, UniProt P33261); assay: Inhibition of CYP2C19 (unknown origin); assay type: ADME
Chain of Cytochrome P450 2C19 (P33261 whole entry): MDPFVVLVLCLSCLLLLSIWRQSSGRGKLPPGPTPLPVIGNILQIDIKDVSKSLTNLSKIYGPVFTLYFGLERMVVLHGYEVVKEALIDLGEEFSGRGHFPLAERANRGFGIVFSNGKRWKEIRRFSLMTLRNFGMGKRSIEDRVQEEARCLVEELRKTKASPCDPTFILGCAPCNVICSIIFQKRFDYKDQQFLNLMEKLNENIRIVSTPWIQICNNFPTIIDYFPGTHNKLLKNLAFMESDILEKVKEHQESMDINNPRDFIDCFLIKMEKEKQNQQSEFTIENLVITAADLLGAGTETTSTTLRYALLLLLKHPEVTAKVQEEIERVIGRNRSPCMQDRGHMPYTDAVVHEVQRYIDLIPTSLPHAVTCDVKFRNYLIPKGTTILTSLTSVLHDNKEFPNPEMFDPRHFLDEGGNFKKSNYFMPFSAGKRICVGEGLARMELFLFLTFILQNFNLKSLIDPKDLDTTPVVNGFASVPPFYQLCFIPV

Stearoyl-CoA desaturase = target: T2, Stearoyl-CoA desaturase (Homo sapiens, UniProt O00767); assay: Inhibition of recombinant human SCD1 expressed in baculovirus expression system assessed as reduction in [3H]H2O production using stearoyl [9,10-3H]CoA as substrate in presence of NADH incubated for 30 mins by scintillation counting method; in short: as §3
T2 sequence (O00767 whole entry): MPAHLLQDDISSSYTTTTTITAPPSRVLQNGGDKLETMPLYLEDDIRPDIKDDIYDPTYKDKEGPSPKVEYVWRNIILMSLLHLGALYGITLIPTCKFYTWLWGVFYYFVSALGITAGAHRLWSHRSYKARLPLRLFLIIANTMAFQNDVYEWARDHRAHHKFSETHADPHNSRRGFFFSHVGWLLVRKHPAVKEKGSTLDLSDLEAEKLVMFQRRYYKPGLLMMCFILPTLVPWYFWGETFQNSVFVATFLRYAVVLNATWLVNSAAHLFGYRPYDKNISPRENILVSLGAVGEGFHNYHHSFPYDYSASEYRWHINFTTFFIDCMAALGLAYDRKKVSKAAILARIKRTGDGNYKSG

[6] = Cmax in C57BL/6J mouse at 10 mg/kg, po; assay type: ADME, organism-based; parameters: dose 10 mg/kg, route oral; settings: in vivo
In short: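 Two male C57BL/6J mice per route, 10 mg/kg po and 1 mg/kg iv. Plasma concentration–time profiles gave Cmax, tmax, terminal half-life and AUC0-inf. Bioavailability was derived from the po and iv data.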

[7] = Tmax in Sprague-Dawley rat at 10 mg/kg, po; assay type: ADME, organism-based; settings: in vivo; in short: as §1
[8] = Metabolic stability in human liver S9 fraction after 1 hr; assay type: ADME, subcellular; settings: read-out: Stability
[9] = AUC in Sprague-Dawley rat at 100 mg/kg, po; assay type: ADME, organism-based; settings: in vivo
In short: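 Male 6-week-old SD rats, 5 per group, dosed orally once daily for 2 weeks as a suspension in 0.5% methylcellulose aqueous solution. Plasma drug levels taken 24 h after dosing on days 1, 5 and 10. Exposure figure is from this 2-week repeat-dose toxicity study.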

[10] = Metabolic stability in mouse liver S9 fraction after 1 hr; assay type: ADME, subcellular; settings: read-out: Stability
Mus musculus [11] = assay: Antiobesity activity in high fat diet fed C57BL/6J mouse assessed as reduction in diet-induced body weight gain administered orally as diet mixture for 43 days; assay type: functional, organism-based
In short: (§4)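 C57BL/6J mice, individually housed, fed HFD for one month, then given HFD admixed with drug (0.0040% for 3 mg/kg/day, 0.0133% for 10 mg/kg/day) for 43 days, from 10 to 16 weeks of age. Chow-fed normal group as control. Body weight measured every 3–4 days. Mean ± SD, n=5–8. Dunnett's test versus HFD control.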

Mus musculus [12] = assay: Antiobesity activity in high fat diet fed C57BL/6J mouse assessed as reduction in diet-induced body weight gain at 10 mg/kg, po administered as diet mixture for 43 days relative to control; assay type: functional; parameters: scale not given: the % may be the effect or the level left; in short: as §4

bioavailability [1]: 16% | IC50 (Cytochrome P450 3A4): > 50000 nM | clearance [2]: 0.21 L/h/kg | Activity (Mus musculus [3]): 57% | IC50 (Acyl-CoA desaturase 1): 5.4 nM | concentration at 6 h [5]: 0.16 µM | IC50 (Cytochrome P450 2C19): > 50000 nM | IC50 (Stearoyl-CoA desaturase): 8.8 nM | Cmax [6]: 1.7 µM | Tmax [7]: 30 min | remaining at 1 h [8]: 91% | AUC [9]: 179 µM·h | remaining at 1 h [10]: 90%
SMILES: CCCCc1ccccc1NCc1ccc(C(=O)Nc2nc(CC(=O)O)cs2)s1
inhibition at 10 µM (hERG (KCNH2)): 14.7% | Activity (Rattus norvegicus): Toxic | NOAEL at 336 h [4]: 100 mg/kg | Activity (Mus musculus [11]): Dose-dependent effect | Activity (Mus musculus [12]): 6%
